Results as given in publication PMC8891099 (Clinical Pharmacokinetics, 2021).
≈ marks a conversion by molar mass, not a printed value.

Columns and labels:
[1] = Population pharmacokinetic model of finerenone in FIDELIO-DKD; type: in vivo, human
Procedure, shortened: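 Nonlinear mixed-effects model of sparse plasma levels after oral 10 or 20 mg once daily. Sampling was a month-4 trough plus post-dose samples at any time on yearly visits. Structure: two compartments with equal volumes, transit-compartment absorption and first-order elimination, starting from a phase IIb model. Covariate search used single addition and forward inclusion at p 0.01 and backward deletion at p 0.001.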

[2] = tested on: patients with CKD and T2D; test: Parametric time-to-event exposure-response; type: in vivo; settings: Homo sapiens, read-out: EC50 (half-maximal drug effect concentration)
Procedure, shortened: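 Parametric time-to-event model (Weibull hazard) for the first composite kidney event, with exposure-response as an Emax function driven by central-compartment concentration. Input was individual concentration-time profiles from post-hoc PK estimates, actual dosing history and covariates; typical PK parameters were used for subjects lacking them. Delay and Hill coefficient were tested. Checked by visual predictive checks with observed dropout.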

[3] = tested on: patients with CKD and T2D; test: FIDELIO-DKD phase III study, kidney outcome events; type: in vivo, human; settings: finerenone group, 504 of 2833 patients, median follow-up of 2.6 years
[4] = tested on: patients with CKD and T2D; settings: corresponding to sustained eGFR decrease ≥ 57%, under finerenone treatment ref 3; cited from earlier work
[5] = covariate parameter, population PK model
[6] = inter-individual variability, population PK model
[7] = population PK model estimate, FIDELIO-DKD patients

In the case of `CCOc1ncc(C)c2c1[C@H](c1ccc(C#N)cc1OC)C(C(N)=O)=C(C)N2` [finerenone], the “Effect for Korean subjects on Vc/F” value [1, 5] is reported as 1.29, the “Effect of body weight on Vc/F” value [1, 5] is reported as 0.501 and the Absorption lag time ([1]; fixed in population PK model) is reported as 0.215 (fixed) h. The “Ratio Vp/F and Vc/F” value ([1]; fixed in population PK model) was 1 (fixed), the Relative bioavailaility ([1]; fixed in population PK model) was 1 (fixed) and the “Covariance CL/F × Vc/F” value [1, 6] was 0.0442. For the same molecule, the “ω^2 Vc/F” value [1, 6] was 0.104, the “dose linearity of pharmacokinetics” value ([1]; over the investigated dose range (10 and 20 mg once daily)) was “dose linear” and the “Inter-individual variability of CL/F expressed as CV” value ([1]; population PK model) was “^aShrinkage was 26.6%, variability expressed as CV: 31.8%”. For the same molecule, the “Inter-individual variability of Vc/F expressed as CV” value ([1]; population PK model) was “^bShrinkage was 47.8%, variability expressed as CV: 33.0%”, the CL/F [1, 7] was 29.9 L/h and the Q/F [1, 7] was 0.335 L/h. For the same molecule, the Vc/F [1, 7] was 113 L, the Ka ([1]; population PK model estimate, FIDELIO-DKD patients, oral 10 or 20 mg once daily) was 22.5 h⁻¹ and the “σ^2” value ([1]; residual error, population PK model) was 0.313. The EC50 [2] was 0.166 ng/mL (≈ 0.439 nM), the “patients with a kidney event contributing to the composite endpoint” value [3] was 17.8% and the “reduction of secondary endpoint doubling of serum creatinine” value [4] was 32%.
